≈ marks a conversion by molar mass, not a printed value.

3 compounds from ChEMBL document CHEMBL1151482, “Phenolic constituents from the stem bark of Magnolia officinalis” (J Nat Prod, 2009) can be followed below.

For one experiment, the system named is BV-2. The experiment is described as follows: Antiinflammatory activity in mouse BV2 cells assessed as inhibition of LPS-induced NO production after 24 hrs by Griess reagent method. It counts as functional, cell-based. To be noted: BV-2, 24 h. Summed up:
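Microglial BV2 cells treated with test agents, then stimulated with LPS (0.5 µg/mL); nitrite accumulated in medium over 24 h measured with Griess reagent as NO readout; IC50 taken from concentration-response curves.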
On the technique in general: Nitrite, measured by Griess reagent, commonly stands in for NO production.

The nature of experiment [1]: Inhibition of NADPH oxidase-mediated ROS production in LPS-stimulated mouse BV2 cells after 20 mins by flow cytometry. The class given is cell-based. To be noted: BV-2, 20 min. Summed up:
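BV2 cells preloaded with 2′,7′-dichlorofluorescin diacetate, exposed to test agents for 20 min, then LPS-stimulated; H2O2 quantified 30 min later by flow cytometry, expressed as mean channel fluorescence; IC50 from concentration-response curves.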
(In general: In flow cytometry, cells or beads pass a laser one at a time.)

Experiment [2] has as its system Radical scavenging activity. The experiment is described as follows: Antioxidant activity assessed as DPPH free radical scavenging activity. It counts as functional. Summed up:
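Diluted drugs combined with DPPH solution in microplate; absorbance read at 517 nm; IC50 derived from concentration-response curves.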

A word on the IC50: it is the concentration at which inhibition is half-maximal. As to `C=CCc1ccc(O)c(-c2cc(C=O)ccc2O)c1` [MAGNALDEHYDE], the IC50 in the experiment with BV-2 was found to be 9.2 mg/L (≈ 36.2 µM).
On to `C=CCc1cc(-c2cc(O)ccc2O)ccc1O` [MAGNATRIOL B], for which the figures for the IC50 (in experiment [1]; in experiment [2]; in the experiment with BV-2) were 20.6 mg/L (≈ 85 µM), 27.6 mg/L (≈ 114 µM) and 0.5 mg/L (≈ 2.06 µM), respectively.
Regarding `C=CCc1ccc(O)c(-c2cc(O)ccc2O)c1` [RANDAIOL], the IC50 in experiment [2] was 21.6 mg/L (≈ 89.2 µM); in the experiment with BV-2, 1.2 mg/L (≈ 4.95 µM).
